In ChEMBL document CHEMBL1926509, “Discovery of pyrazolo[1,5-a]pyridines as p110α-selective PI3 kinase inhibitors” (Bioorg Med Chem, 2012) one finds IC50 data, which are given here for 27 compounds.

By IC50 is commonly meant the point on the concentration scale where inhibition reaches its midpoint.

Experiment [1] addresses T1, Phosphatidylinositol 4,5-bisphosphate 3-kinase catalytic subunit delta isoform (Homo sapiens, UniProt O00329).
T1 sequence (O00329 whole entry): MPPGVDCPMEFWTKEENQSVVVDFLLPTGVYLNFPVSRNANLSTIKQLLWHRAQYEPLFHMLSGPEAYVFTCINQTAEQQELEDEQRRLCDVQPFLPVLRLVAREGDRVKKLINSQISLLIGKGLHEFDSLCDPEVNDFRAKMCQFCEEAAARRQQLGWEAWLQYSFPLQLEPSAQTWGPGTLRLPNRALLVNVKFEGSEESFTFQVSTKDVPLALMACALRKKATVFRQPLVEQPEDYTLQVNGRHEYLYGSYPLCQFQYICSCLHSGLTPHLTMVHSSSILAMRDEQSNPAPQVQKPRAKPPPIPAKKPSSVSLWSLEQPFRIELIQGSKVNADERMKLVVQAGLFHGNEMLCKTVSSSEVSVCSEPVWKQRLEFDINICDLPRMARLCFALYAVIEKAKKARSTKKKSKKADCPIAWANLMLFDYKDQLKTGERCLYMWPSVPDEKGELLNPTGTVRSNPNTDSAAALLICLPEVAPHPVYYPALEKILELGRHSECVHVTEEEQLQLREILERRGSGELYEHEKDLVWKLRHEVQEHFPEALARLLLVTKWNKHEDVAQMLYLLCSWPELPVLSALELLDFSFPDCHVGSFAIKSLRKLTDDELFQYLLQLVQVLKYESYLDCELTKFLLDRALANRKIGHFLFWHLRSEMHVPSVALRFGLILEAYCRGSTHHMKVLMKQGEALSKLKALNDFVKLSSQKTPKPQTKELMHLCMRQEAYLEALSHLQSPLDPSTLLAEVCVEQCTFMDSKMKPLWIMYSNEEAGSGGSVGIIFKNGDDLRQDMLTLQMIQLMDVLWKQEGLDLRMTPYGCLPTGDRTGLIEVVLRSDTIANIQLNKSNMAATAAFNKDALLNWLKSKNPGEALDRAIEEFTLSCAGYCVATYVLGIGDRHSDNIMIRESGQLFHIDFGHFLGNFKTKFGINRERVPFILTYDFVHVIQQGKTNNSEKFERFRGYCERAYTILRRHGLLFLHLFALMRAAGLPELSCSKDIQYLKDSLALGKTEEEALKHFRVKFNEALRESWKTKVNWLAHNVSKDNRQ
The experiment is described as follows: Inhibition of recombinant PI3K p110delta using L-alpha-phosphatidylinositol as substrate and [gamma33P]ATP after 60 mins by thin layer chromatographic technique. The essentials: (§1)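 In-house recombinant class Ia PI3K isoform (0.1 µg) with L-α-phosphatidylinositol substrate in lipid kinase buffer (Tris–HCl pH 7.4, NaCl, EDTA), 1% DMSO final. Started with ATP mix (5 mM MgCl₂, 100 µM ATP plus [γ-³³P]ATP), 1 h at room temperature, stopped with 1 M HCl. Lipids extracted in two steps, separated by TLC, read by phosphorimager. Nine inhibitor concentrations; IC50 averaged over two experiments.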

Experiment [2] addresses Phosphatidylinositol 4,5-bisphosphate 3-kinase catalytic subunit beta isoform (Homo sapiens, UniProt P42338). The experiment is described as follows: Inhibition of recombinant PI3K p110beta using L-alpha-phosphatidylinositol as substrate and [gamma33P]ATP after 60 mins by thin layer chromatographic technique. In a few lines: as §1
Experiment [3] is described as follows: Cytotoxicity against human NZOV9 cells expressing p110alpha Y1021C mutant assessed as inhibition of [3H]thymidine incorporation after 5 days. The format is functional, cell-based. The essentials: (§2)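 Early-passage lab-derived lines in α-MEM with insulin, transferrin, selenite and 5% FBS. Seeded at 1000 cells/well; drug added in 10-fold steps up to 20 µM. Incubated five days under 5% O₂/5% CO₂/90% N₂, with ³H-thymidine (0.04 µCi/well) over the last 6 h. Duplicates per dose; least-squares exponential fit; IC50 is the concentration giving 50% less incorporation.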
Background: Incorporation of labelled thymidine or its analogues reports DNA synthesis.

Experiment [4] can be described thus: Cytotoxicity against human NZB5 cells expressing wild type p110alpha assessed as inhibition of [3H]thymidine incorporation after 5 days. The format is functional, cell-based. The essentials: as §2
Experiment [5] concerns the target Phosphatidylinositol 4,5-bisphosphate 3-kinase catalytic subunit alpha isoform (Homo sapiens, UniProt P42336). The experiment is described as follows: Inhibition of recombinant PI3K p110alpha using L-alpha-phosphatidylinositol as substrate and [gamma33P]ATP after 60 mins by thin layer chromatographic technique. In a few lines:
as §1

Phosphatidylinositol 4,5-bisphosphate 3-kinase catalytic subunit alpha isoform, sequence (P42336 whole entry, canonical isoform): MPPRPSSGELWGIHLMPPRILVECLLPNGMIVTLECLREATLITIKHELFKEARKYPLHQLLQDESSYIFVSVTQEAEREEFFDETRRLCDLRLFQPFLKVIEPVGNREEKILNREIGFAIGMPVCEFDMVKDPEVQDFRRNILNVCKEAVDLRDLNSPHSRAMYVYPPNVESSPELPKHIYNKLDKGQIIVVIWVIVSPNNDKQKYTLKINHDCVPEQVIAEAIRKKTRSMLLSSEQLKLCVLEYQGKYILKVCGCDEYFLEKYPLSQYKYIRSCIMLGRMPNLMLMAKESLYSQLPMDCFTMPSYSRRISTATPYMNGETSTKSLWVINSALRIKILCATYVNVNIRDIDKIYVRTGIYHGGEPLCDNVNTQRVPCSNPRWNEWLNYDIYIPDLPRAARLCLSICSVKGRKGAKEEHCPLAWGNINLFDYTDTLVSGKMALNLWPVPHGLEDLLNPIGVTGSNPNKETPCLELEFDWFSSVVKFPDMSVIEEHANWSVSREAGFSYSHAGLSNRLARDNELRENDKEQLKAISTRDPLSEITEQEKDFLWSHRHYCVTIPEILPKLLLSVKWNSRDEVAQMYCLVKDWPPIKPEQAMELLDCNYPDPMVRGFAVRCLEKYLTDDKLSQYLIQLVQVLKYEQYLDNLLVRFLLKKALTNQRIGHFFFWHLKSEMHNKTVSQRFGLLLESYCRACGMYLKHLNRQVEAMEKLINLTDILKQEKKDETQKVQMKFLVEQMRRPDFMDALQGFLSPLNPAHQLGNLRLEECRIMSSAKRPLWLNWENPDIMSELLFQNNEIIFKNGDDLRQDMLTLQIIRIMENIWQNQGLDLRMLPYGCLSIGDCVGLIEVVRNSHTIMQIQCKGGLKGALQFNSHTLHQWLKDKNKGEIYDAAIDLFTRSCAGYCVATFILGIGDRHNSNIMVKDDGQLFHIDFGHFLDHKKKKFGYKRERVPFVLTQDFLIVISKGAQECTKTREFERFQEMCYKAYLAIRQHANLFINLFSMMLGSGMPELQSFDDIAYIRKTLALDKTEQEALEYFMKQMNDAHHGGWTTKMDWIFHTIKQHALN
Phosphatidylinositol 4,5-bisphosphate 3-kinase catalytic subunit beta isoform, sequence (P42338 whole entry, canonical isoform): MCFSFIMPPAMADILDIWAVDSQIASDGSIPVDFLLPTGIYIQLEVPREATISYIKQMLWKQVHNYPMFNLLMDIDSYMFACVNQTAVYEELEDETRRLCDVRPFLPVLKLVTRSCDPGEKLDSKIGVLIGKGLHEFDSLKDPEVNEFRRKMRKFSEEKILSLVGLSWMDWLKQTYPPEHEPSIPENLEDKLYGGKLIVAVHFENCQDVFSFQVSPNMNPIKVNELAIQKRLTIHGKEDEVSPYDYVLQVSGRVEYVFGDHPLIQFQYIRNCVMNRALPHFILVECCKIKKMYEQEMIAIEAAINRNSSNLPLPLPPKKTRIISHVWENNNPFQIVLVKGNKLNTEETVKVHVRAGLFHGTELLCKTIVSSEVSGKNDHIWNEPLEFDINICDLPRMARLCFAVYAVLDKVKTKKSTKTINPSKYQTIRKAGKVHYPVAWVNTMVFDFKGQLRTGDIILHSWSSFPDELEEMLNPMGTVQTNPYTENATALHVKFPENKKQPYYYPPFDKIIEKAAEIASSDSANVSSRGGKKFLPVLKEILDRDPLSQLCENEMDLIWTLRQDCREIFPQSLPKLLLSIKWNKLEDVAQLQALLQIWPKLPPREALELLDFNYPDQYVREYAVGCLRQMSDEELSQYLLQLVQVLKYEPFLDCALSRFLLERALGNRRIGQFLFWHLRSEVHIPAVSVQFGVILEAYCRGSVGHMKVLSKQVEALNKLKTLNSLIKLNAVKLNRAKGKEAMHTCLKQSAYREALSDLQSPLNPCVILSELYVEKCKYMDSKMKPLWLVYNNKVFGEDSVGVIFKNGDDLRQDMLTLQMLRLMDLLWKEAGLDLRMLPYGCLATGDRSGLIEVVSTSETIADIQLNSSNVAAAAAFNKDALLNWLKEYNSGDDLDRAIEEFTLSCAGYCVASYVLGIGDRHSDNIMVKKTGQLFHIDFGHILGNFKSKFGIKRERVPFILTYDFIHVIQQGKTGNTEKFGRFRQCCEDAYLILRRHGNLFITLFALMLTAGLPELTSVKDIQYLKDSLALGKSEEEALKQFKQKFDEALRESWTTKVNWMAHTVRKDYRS

`Cc1ccc([N+](=O)[O-])cc1S(=O)(=O)N(C)/N=C/c1cnn2ccc(C(=O)N(C)C)cc12`: the IC50 in experiment [1] was more than 1000 nM; in experiment [2], more than 1000 nM; in experiment [3], 10000 nM; in experiment [4], 10000 nM; in experiment [5], more than 1000 nM.
On to `CC/C(=N\NS(=O)(=O)c1cc([N+](=O)[O-])ccc1C)c1cnn2ccc(C#N)cc12`, for which the IC50 in experiment [1] is 440 nM; in experiment [2], more than 1000 nM; in experiment [3], 360 nM; in experiment [4], 88 nM; in experiment [5], 10 nM.
Turning to `CCC/C(=N\N(C)S(=O)(=O)c1cc([N+](=O)[O-])ccc1C)c1cnn2ccc(C#N)cc12`, the 50% inhibitory concentration (IC50) in experiment [1] was more than 1000 nM; in experiment [2] it was more than 1000 nM; in experiment [3], 2300 nM; in experiment [4], 680 nM; in experiment [5], 610 nM.
On to `Cc1ccc([N+](=O)[O-])cc1S(=O)(=O)N(C)/N=C/c1cnn2ccc(C(N)=O)cc12`, for which the IC50 was more than 1000 nM in experiment [1]; more than 1000 nM in experiment [2]; 10000 nM in experiment [3]; 600 nM in experiment [4]; 530 nM in experiment [5].
`C/C(=N\NS(=O)(=O)c1cc([N+](=O)[O-])ccc1C)c1cnn2ccc(Br)cc12`: the IC50 came out at 220 nM in experiment [1]; 480 nM in experiment [2]; 350 nM in experiment [3]; 420 nM in experiment [4]; 30 nM in experiment [5].
Regarding `C/C(=N\N(C)S(=O)(=O)c1cc([N+](=O)[O-])ccc1C)c1cnn2ccc(Br)cc12`, the IC50 in experiment [1] is more than 1000 nM; in experiment [2], more than 1000 nM; in experiment [3] it was more than 20000 nM; in experiment [4] it was more than 20000 nM; in experiment [5], 1200 nM.
Turning to `Cc1ccc([N+](=O)[O-])cc1S(=O)(=O)N/N=C/c1cnn2ccc(C#N)cc12`, the half-maximal inhibitory concentration (IC50) is 580 nM in experiment [1]; 620 nM in experiment [2]; 4900 nM in experiment [3]; 2600 nM in experiment [4]; 13 nM in experiment [5].
For the compound `Cc1ccc([N+](=O)[O-])cc1S(=O)(=O)N(C)/N=C/c1cnn2ccc(C(F)(F)F)cc12`, the IC50 in experiment [1] was more than 1000 nM; in experiment [2], more than 1000 nM; in experiment [3], 90 nM; in experiment [4] it was 70 nM; in experiment [5], 150 nM.
For the compound `Cc1ccc([N+](=O)[O-])cc1S(=O)(=O)N(C)/N=C/c1cnn2cccc(Br)c12`, the IC50 in experiment [1] was more than 1000 nM; in experiment [2] it was more than 1000 nM; in experiment [3], 6500 nM; in experiment [4], more than 20000 nM; in experiment [5], more than 1000 nM.
Take `C=Cc1ccn2ncc(/C=N/N(C)S(=O)(=O)c3cc([N+](=O)[O-])ccc3C)c2c1`: the IC50 is more than 1000 nM in experiment [1]; more than 1000 nM in experiment [2]; 580 nM in experiment [3]; 990 nM in experiment [4]; 130 nM in experiment [5].
For `Cc1ccc2c(/C=N/N(C)S(=O)(=O)c3cc([N+](=O)[O-])ccc3C)cnn2c1`, the IC50 in experiment [1] was more than 1000 nM; in experiment [2] it was more than 1000 nM; in experiment [3] it was 8000 nM; in experiment [4] it was 10000 nM; in experiment [5], more than 1000 nM.
Take `Cc1ccc([N+](=O)[O-])cc1S(=O)(=O)N(C)/N=C/c1cnn2cccc(C)c12`: the IC50 was more than 1000 nM in experiment [1]; more than 1000 nM in experiment [2]; more than 20000 nM in experiment [3]; 18000 nM in experiment [4]; more than 1000 nM in experiment [5].
For the compound `CNC(=O)c1ccn2ncc(/C=N/N(C)S(=O)(=O)c3cc([N+](=O)[O-])ccc3C)c2c1`, the half-maximal inhibitory concentration (IC50) in experiment [1] is more than 1000 nM; in experiment [2], more than 1000 nM; in experiment [3] it was 10000 nM; in experiment [4], 10000 nM; in experiment [5] it was more than 1000 nM.
With `Cc1ccc([N+](=O)[O-])cc1S(=O)(=O)N(C)/N=C/c1cnn2ccc(Br)cc12`, the IC50 in experiment [1] came out at 150 nM; in experiment [2], 230 nM; in experiment [3], 50 nM; in experiment [4] it was 310 nM; in experiment [5], 3.8 nM.
On to `Cc1ccc([N+](=O)[O-])cc1S(=O)(=O)N(C)/N=C/c1cnn2c(C)cccc12`, for which the half-maximal inhibitory concentration (IC50) in experiment [1] is more than 1000 nM; in experiment [2], more than 1000 nM; in experiment [3], 1200 nM; in experiment [4], 6000 nM; in experiment [5], 1600 nM.
Consider `Cc1ccc([N+](=O)[O-])cc1S(=O)(=O)N(C)/N=C/c1cnn2ccc(Cl)cc12`, for which the IC50 in experiment [1] is 90 nM; in experiment [2] it was 390 nM; in experiment [3], 550 nM; in experiment [5], 2.9 nM.
On to `CCC/C(=N\NS(=O)(=O)c1cc([N+](=O)[O-])ccc1C)c1cnn2ccc(C#N)cc12`, for which the IC50 was 310 nM in experiment [1]; more than 1000 nM in experiment [2]; 640 nM in experiment [3]; 370 nM in experiment [4]; 39 nM in experiment [5].
Consider `Cc1ccc([N+](=O)[O-])cc1S(=O)(=O)N(C)/N=C/c1cnn2ccc(I)cc12`, for which the IC50 in experiment [1] came to 170 nM; in experiment [2], 370 nM; in experiment [3] it was 50 nM; in experiment [4] it was 40 nM; in experiment [5] it was 16 nM.
For `COc1ccn2ncc(/C=N/N(C)S(=O)(=O)c3cc([N+](=O)[O-])ccc3C)c2c1` the same measures were more than 1000 nM, more than 1000 nM, 520 nM, 940 nM and 190 nM.
Take `Cc1ccc([N+](=O)[O-])cc1S(=O)(=O)N(C)/N=C/c1cnn2cc(F)c(C#N)cc12`: the IC50 stood at 2500 nM in experiment [1], 1800 nM in experiment [2] and 45 nM in experiment [5].
For the compound `C/C(=N\NS(=O)(=O)c1cc([N+](=O)[O-])ccc1C)c1cnn2ccc(C#N)cc12`, the IC50 amounted to 900 nM in experiment [1]; 410 nM in experiment [2]; 2100 nM in experiment [3]; 1100 nM in experiment [4]; 7 nM in experiment [5].
Taken in the same sequence, the figures for `COC(=O)c1ccn2ncc(/C=N/N(C)S(=O)(=O)c3cc([N+](=O)[O-])ccc3C)c2c1` were 690 nM, more than 1000 nM, 1500 nM, 1800 nM and 360 nM.
Taken in the same sequence, the figures for `C#Cc1ccn2ncc(/C=N/N(C)S(=O)(=O)c3cc([N+](=O)[O-])ccc3C)c2c1` were 41 nM, 30 nM, 110 nM, 160 nM and 2.4 nM.
As to `CC(=O)Oc1ccn2ncc(/C=N/N(C)S(=O)(=O)c3cc([N+](=O)[O-])ccc3C)c2c1`, the IC50 was more than 1000 nM in experiment [1]; more than 1000 nM in experiment [2]; 8900 nM in experiment [3]; 8200 nM in experiment [4]; 910 nM in experiment [5].
Turning to `Cc1ccc([N+](=O)[O-])cc1S(=O)(=O)N(C)/N=C/c1cnn2ccc(C3CC3)cc12`, the IC50 in experiment [1] is more than 1000 nM; in experiment [2], more than 1000 nM; in experiment [3], 670 nM; in experiment [4], 740 nM; in experiment [5], 1100 nM.
For the compound `Cc1ccc([N+](=O)[O-])cc1S(=O)(=O)N(C)/N=C/c1cnn2ccc(O)cc12`, the IC50 in experiment [1] was more than 1000 nM; in experiment [2], more than 1000 nM; in experiment [3], more than 20000 nM; in experiment [4], more than 20000 nM; in experiment [5], 340 nM.
As to `Cc1ccc([N+](=O)[O-])cc1S(=O)(=O)N(C)/N=C/c1cnn2ccc(-c3ccccc3)cc12`, the IC50 in experiment [1] is more than 1000 nM; in experiment [2] it was more than 1000 nM; in experiment [3], 10000 nM; in experiment [4], 10000 nM; in experiment [5], more than 1000 nM.
